Bioassay records (PubChem)
Only some compounds are listed: those with a hit (about 4.7% of all), similar ones and a draw of the others.
ADAM17 inh: ADAM17 inhibition, QFRET primary screen; P78536; recombinant ADAM17, EDANS/DABCYL FRET peptide cleavage; inhibition, % at 6.95 µM; actives 0.83% (n = 370,000); AID 720648;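 active = inhibition above the mean of compounds lying between control limits plus 3 SD, set per campaign, cut at about 8.5% in these data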;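 also: 0% = DMSO-only wells as the low control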
Target sequence (P78536 215-824 limits assumed): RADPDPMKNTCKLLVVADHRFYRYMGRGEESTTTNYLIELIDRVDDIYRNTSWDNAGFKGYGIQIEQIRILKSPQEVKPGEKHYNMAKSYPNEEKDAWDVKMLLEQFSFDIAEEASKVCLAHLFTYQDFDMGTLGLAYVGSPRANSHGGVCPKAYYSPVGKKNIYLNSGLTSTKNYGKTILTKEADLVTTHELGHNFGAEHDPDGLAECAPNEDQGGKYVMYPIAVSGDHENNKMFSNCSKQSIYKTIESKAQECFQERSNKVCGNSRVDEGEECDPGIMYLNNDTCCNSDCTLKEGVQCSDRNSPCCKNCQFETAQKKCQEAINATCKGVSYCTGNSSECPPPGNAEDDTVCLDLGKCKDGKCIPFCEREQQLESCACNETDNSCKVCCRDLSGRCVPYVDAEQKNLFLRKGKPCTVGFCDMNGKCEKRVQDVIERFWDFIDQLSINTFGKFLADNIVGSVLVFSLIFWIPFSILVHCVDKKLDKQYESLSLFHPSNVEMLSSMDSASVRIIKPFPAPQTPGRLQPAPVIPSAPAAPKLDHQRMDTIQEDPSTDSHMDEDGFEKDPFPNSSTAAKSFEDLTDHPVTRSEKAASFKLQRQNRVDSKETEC
ADAM10 inh: inhibits human ADAM10; O14672; recombinant ADAM10, EDANS/DABCYL FRET peptide cleavage, 3 h; inhibition, % at 7 µM; actives 0.62% (n = 370,000);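 active = inhibition above a per-campaign cutoff equal to the mean of compounds falling between control-based bounds plus 3 SD, cut at about 20% in these data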;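 also: 0% = DMSO wells while the 100% control is not disclosed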
SKN-1 inh: blocks SKN-1 activity in C. elegans | C. elegans VP596 Pgst-4::GFP/RFP ratio, acrylamide-induced, 24 h | actives 0.49% (n = 360,000) | inhibition, % at 21.8 µM;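 active = interference check ratio from 0.5 to 1.5 plus GFP to RFP signal ratio inhibition reaching or exceeding a fixed threshold, cut at about 30% in these data, passing the limit was not always enough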
MT1-MMP act inh: blocks activation of human MT1-MMP; GFP/RFP ratio change, % at 20 µM; actives 0.061% (n = 360,000); P50281; AID 651647; HT1080 RFP-PRO-GFP cells, GFP/RFP ratio fluorescence, overnight; percent of plate control window, DMSO zero;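 active = GFP/RFP ratio change of at least 30% with cell ATP level not reduced by more than half and red fluorescence within 50% of control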
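Read-out: GFP/RFP fluorescence ratio; Test system: RFP-PRO-GFP reporter HT1080 cells; Compound dosing: single-point 20 µM compound, 1% DMSO; Times: overnight compound exposure at 37 °C.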
NR3A LBD binder: NR3A (human) ligand-binding domain modulation; actives 2.5% (n = 340,000); Tm shift relative to glycine control, % at 25 µM; NR3A LBD differential scanning fluorimetry, Tm shift; 0% = protein alone, 100% = glycine-bound protein; AID 1259313;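 active = melting temperature shift of at least 10% of the positive control shift, at one fixed dose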
MPTP block: permeability transition pore inhibition | isolated mouse mitochondria, Ca2+ swelling absorbance, 30 min | inhibition, % at 10 µM | actives 1.4% (n = 360,000) | AID 602449;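 active = inhibition of 50% or more, scaled per plate between neutral and stimulator controls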;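 also: 0% = DMSO wells given calcium and 100% = 1 mM EGTA wells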
Active calls of the source: *.

Results for COc1ccccc1OCCNC(=O)CCS(=O)(=O)c1ccccc1 ?
ADAM17 inh: -4; ADAM10 inh: 3; SKN-1 inh: 3; MT1-MMP act inh: -2; NR3A LBD binder: 0; MPTP block: 0

What do the screens show for `Cc1cccc(NC(=O)NCC(F)(F)F)n1`?
ADAM17 inh: -4; ADAM10 inh: 7; SKN-1 inh: 18; MT1-MMP act inh: -3; NR3A LBD binder: -1; MPTP block: 4

What do the screens show for `COc1ccccc1N1CCN(CC(O)COCc2cccs2)CC1` (stereo not drawn)?
ADAM17 inh: -1; ADAM10 inh: -3; SKN-1 inh: 10; MT1-MMP act inh: 4; NR3A LBD binder: -2; MPTP block: 2

What do the screens show for `O=C(Nn1c(O)c(C=C2N=c3ccccc3=N2)sc1=S)c1cccc(Cl)c1`?
ADAM17 inh: -11; ADAM10 inh: -31; SKN-1 inh: 11; MT1-MMP act inh: 6; NR3A LBD binder: 29*; MPTP block: 1

How did Cc1ccc(S/C=C\C(=O)c2ccccc2)cc1 do in these assays?
ADAM17 inh: 2; ADAM10 inh: 7; SKN-1 inh: 42*; MT1-MMP act inh: -38; NR3A LBD binder: -35; MPTP block: 2

Results for Nc1ncnc2c1ncn2[C@@H]1O[C@H](CNC(=O)[C@@H]2CCN2)[C@@H](O)[C@H]1O ?
ADAM17 inh: 5; ADAM10 inh: -3; SKN-1 inh: -13; MT1-MMP act inh: 1; NR3A LBD binder: 15*; MPTP block: -1

Results for COc1ccc2c(c1)c(CC(=O)Nc1cc(C)ccc1C)c(C)n2C(=O)c1ccc(Cl)cc1 ?
ADAM17 inh: -3; ADAM10 inh: -2; SKN-1 inh: 4; MT1-MMP act inh: -5; NR3A LBD binder: -4; MPTP block: 12

How did CCOC(=O)c1c(NC(=O)CNC2CCCCC2)sc(C)c1C do in these assays?
ADAM17 inh: -2; ADAM10 inh: 7; SKN-1 inh: -1; MT1-MMP act inh: 2; NR3A LBD binder: 13*; MPTP block: -1

What do the screens show for `CCOc1cc(/C=N/NC(=O)c2nnn(-c3nonc3N)c2C)ccc1OCc1ccc(C)cc1`?
ADAM17 inh: -1; ADAM10 inh: -17; SKN-1 inh: 8; MT1-MMP act inh: 7; MPTP block: 2

Results for O=C(C[n+]1cccc2ccccc21)c1ccccc1 ?
ADAM17 inh: -2; ADAM10 inh: -23; SKN-1 inh: 24; MT1-MMP act inh: -4; NR3A LBD binder: -4; MPTP block: 0

What do the screens show for `O=C(COC(=O)CCCCCN=C1NS(=O)(=O)c2ccccc21)Nc1ccc(Cl)c(Cl)c1`?
ADAM17 inh: 4; ADAM10 inh: 10; SKN-1 inh: 5; MT1-MMP act inh: 0; NR3A LBD binder: 22*; MPTP block: 9

Results for COc1cccc(C(=O)/C=C/Nc2ccc(S(=O)(=O)Nc3nc(C)cc(C)n3)cc2)c1 ?
ADAM17 inh: -6; ADAM10 inh: -13; SKN-1 inh: 1; MT1-MMP act inh: 2; NR3A LBD binder: 3; MPTP block: 0

What do the screens show for `Cc1cccc(NC(=O)c2c(O)c3ccccc3[nH]c2=O)c1`?
ADAM17 inh: -3; ADAM10 inh: -5; SKN-1 inh: -5; MT1-MMP act inh: 4; NR3A LBD binder: 2; MPTP block: 1

Results for CCN(CC)c1ccc(NC(=O)COC(=O)C2CCN(c3ccc(C(F)(F)F)cn3)CC2)cc1 ?
ADAM17 inh: 1; ADAM10 inh: -4; SKN-1 inh: 16; MT1-MMP act inh: 2; NR3A LBD binder: -3; MPTP block: 0

Results for CCn1c(-c2csc3ccccc23)n[nH]c1=S ?
ADAM17 inh: -6; ADAM10 inh: 0; SKN-1 inh: 10; MT1-MMP act inh: 19; NR3A LBD binder: -4; MPTP block: 1

What do the screens show for `CSc1ccc(/C=N/N2CCN(Cc3ccc(Cl)cc3)CC2)cc1`?
ADAM17 inh: -6; ADAM10 inh: -10; SKN-1 inh: 55*; MT1-MMP act inh: 3; NR3A LBD binder: 0; MPTP block: -2

Results for COc1cc(C(=O)OCC(=O)Nc2ccc3c(c2)OC(F)(F)O3)ccc1OCc1c(C)noc1C ?
ADAM17 inh: 1; ADAM10 inh: 12; SKN-1 inh: 2; MT1-MMP act inh: 2; NR3A LBD binder: 5; MPTP block: 6

How did COc1ccc(NC(=O)Nc2ccc3c(c2)C(=O)N([C@H](C)CO)C[C@H](C)[C@@H](CN(C)Cc2ccc(Cl)c(Cl)c2)OCCCC[C@@H](C)O3)cc1 do in these assays?
ADAM17 inh: 5; ADAM10 inh: 21*; SKN-1 inh: -10; MT1-MMP act inh: 2; MPTP block: 0

What do the screens show for `CC(=O)c1c(O)cc(C(C)C)n(-c2ccccc2)c1=O`?
ADAM17 inh: -3; ADAM10 inh: -13; SKN-1 inh: 1; MT1-MMP act inh: -4; NR3A LBD binder: 12*; MPTP block: 2

Results for CCN(CC)S(=O)(=O)c1cccc(C(=O)NNC(=O)C2=NN(c3ccccc3)C(=O)CC2)c1 ?
ADAM17 inh: 2; ADAM10 inh: -3; SKN-1 inh: 18; MT1-MMP act inh: -2; NR3A LBD binder: 0; MPTP block: 0

Results for Cc1cc(NC(=O)Nc2cccc(Cl)c2)n(-c2ccccn2)n1 ?
ADAM17 inh: 6; ADAM10 inh: 15; SKN-1 inh: 1; MT1-MMP act inh: -3; NR3A LBD binder: 33*; MPTP block: 43

What do the screens show for `O=C(Nc1cc(S(=O)(=O)Nc2ccc(Cl)cc2)ccc1N1CCCCC1)c1ccc(F)cc1`?
ADAM17 inh: -2; ADAM10 inh: 1; SKN-1 inh: 5; MT1-MMP act inh: -24; NR3A LBD binder: 25*; MPTP block: 39

How did O=C1NC(NS(=O)(=O)c2ccccc2)(C(F)(F)F)C(=O)N1c1ccc(F)cc1 (stereo not drawn) do in these assays?
ADAM17 inh: -1; ADAM10 inh: -2; SKN-1 inh: 3; MT1-MMP act inh: 4; NR3A LBD binder: 16*; MPTP block: 0

How did NC(=O)c1ccccc1NC(=O)c1ccc2ccccc2c1 do in these assays?
ADAM17 inh: -1; ADAM10 inh: 5; SKN-1 inh: 2; MT1-MMP act inh: 9; NR3A LBD binder: -3; MPTP block: 0

Results for COc1cccc2sc(N(CCCN(C)C)C(=O)c3ccc(S(=O)(=O)N4CCc5ccccc5C4)cc3)nc12 ?
ADAM17 inh: -2; ADAM10 inh: 5; SKN-1 inh: 2; MT1-MMP act inh: -4; NR3A LBD binder: 1; MPTP block: 0

What do the screens show for `COc1ccc(OC)c(C(=O)C2COC(=O)C2)c1` (stereo not drawn)?
ADAM17 inh: -6; ADAM10 inh: -9; SKN-1 inh: 37*; MT1-MMP act inh: 14; NR3A LBD binder: 1; MPTP block: 1

What do the screens show for `O=C(CCC(=O)N(CC(=O)NC1CCCC1)Cc1ccc2c(c1)OCO2)Nc1ccccn1`?
ADAM17 inh: -9; ADAM10 inh: 5; SKN-1 inh: 8; MT1-MMP act inh: 2; NR3A LBD binder: 1; MPTP block: -2

Results for CC(C)[C@H](NS(=O)(=O)c1ccccc1)C(=O)OCC(=O)Nc1cccc(S(N)(=O)=O)c1 ?
ADAM17 inh: -4; ADAM10 inh: -9; SKN-1 inh: -3; MT1-MMP act inh: 2; NR3A LBD binder: 0; MPTP block: -2
